Measurements reported in ChEMBL document CHEMBL1135246, “Structure-activity study of L-cysteine-based N-type calcium channel blockers: optimization of N- and C-terminal substituents” (Bioorg Med Chem Lett, 2002).

What was measured:
[1] = system: L-type calcium channel (Mus musculus); assay: In vitro inhibition of L-type calcium channels in AtT-20 cells.; conditions: att20
[2] = target: Voltage-dependent N-type calcium channel subunit alpha-1B (Homo sapiens, UniProt Q00975); assay: In vitro inhibition of N-type calcium channels in IMR-32 cells.; type: cell-based
Chain of Voltage-dependent N-type calcium channel subunit alpha-1B (Q00975 whole entry): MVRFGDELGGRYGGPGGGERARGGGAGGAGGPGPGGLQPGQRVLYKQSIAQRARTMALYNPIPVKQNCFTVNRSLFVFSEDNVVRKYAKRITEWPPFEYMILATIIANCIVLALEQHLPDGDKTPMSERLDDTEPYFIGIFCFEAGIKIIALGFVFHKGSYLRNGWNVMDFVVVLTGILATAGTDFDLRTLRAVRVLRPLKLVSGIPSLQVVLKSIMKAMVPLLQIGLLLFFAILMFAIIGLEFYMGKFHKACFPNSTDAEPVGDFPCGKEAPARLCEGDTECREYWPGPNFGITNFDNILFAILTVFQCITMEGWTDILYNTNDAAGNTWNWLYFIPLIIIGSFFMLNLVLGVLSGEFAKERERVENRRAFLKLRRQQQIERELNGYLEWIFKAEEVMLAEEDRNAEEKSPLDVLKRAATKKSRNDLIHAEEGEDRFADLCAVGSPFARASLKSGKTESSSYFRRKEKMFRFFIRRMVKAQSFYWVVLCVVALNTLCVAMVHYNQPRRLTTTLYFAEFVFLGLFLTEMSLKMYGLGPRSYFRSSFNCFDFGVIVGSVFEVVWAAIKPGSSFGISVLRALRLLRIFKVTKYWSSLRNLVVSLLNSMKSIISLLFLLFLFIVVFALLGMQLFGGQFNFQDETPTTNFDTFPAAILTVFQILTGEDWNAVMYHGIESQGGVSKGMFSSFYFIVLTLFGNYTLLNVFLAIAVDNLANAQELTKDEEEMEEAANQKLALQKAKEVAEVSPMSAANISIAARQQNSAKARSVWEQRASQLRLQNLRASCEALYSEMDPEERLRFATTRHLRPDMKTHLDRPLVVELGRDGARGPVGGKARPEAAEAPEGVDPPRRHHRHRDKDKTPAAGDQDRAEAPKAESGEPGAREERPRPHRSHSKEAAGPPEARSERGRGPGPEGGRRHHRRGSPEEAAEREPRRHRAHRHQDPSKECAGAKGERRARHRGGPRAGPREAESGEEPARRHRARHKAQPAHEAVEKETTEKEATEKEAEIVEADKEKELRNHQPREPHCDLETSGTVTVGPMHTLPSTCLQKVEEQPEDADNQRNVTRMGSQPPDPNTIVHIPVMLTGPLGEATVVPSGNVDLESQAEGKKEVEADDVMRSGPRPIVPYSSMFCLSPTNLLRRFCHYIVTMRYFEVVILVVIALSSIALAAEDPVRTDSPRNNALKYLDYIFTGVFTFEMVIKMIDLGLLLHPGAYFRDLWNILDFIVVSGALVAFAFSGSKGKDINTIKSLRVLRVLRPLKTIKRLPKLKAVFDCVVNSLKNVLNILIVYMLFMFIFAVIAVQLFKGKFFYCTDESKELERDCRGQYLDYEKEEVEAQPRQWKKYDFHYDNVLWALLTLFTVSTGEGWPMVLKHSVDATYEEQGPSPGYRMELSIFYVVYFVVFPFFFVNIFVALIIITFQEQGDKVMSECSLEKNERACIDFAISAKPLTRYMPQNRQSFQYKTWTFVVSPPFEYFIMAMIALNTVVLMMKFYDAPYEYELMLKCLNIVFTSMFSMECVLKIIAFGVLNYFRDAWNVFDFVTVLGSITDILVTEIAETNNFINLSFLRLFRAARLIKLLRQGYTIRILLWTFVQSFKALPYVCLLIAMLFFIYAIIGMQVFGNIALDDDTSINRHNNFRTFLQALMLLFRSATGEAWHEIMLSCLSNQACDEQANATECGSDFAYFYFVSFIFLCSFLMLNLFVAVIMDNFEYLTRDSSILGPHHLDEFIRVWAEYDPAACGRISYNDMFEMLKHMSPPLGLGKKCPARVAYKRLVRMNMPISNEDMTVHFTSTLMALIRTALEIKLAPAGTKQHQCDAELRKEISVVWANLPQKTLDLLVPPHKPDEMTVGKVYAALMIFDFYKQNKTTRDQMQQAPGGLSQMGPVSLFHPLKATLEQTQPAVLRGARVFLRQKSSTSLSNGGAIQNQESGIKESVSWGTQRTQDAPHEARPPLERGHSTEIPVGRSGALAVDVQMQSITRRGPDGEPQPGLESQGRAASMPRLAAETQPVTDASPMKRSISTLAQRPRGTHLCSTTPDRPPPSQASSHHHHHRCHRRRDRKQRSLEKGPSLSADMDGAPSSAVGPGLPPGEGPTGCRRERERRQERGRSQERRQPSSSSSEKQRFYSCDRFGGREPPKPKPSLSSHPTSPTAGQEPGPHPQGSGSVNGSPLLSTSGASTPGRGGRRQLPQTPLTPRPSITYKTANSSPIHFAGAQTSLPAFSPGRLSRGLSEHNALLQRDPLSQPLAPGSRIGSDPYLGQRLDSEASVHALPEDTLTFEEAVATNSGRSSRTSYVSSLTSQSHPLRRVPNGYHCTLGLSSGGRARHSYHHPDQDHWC
Procedure, shortened: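 N-type channel block was assessed in IMR-32 cells. Cells in suspension were loaded with fura-2/AM for 30 min at 37 °C, and calcium influx ([Ca²⁺]i) was measured. IC50 values are means of multiple determinations, each performed in duplicate.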

[3] = In vitro inhibition of L-type calcium channels in AtT-20 cells.; type: functional, cell-based, Mus musculus; conditions: att20
Procedure, shortened: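 Mouse pituitary tumour AtT-20/D16v-F2 cells, grown in DMEM with 10% FBS and penicillin–streptomycin, served as the L-type channel source. Cells in suspension were loaded with fura-2/AM for 30 min at 37 °C, and calcium influx ([Ca²⁺]i) was read fluorometrically. IC50 values are means of multiple determinations, each run in duplicate.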

SMILES | IC50 [1] | IC50 [2] | IC50 [3]
CC(C)(C)OC(=O)N1CSC[C@H]1C(=O)N[C@@H](CSCC1CCCCC1)C(=O)NCc1ccc(OCc2ccccc2)cc1 | 1500 nM | 500 nM | 
COc1ccc(CNC(=O)[C@H](CSCC2CCCCC2)NC(=O)C2CCCC2)cc1 |  | 920 nM | 2300 nM
CC(C)COC(=O)N1CSC[C@H]1C(=O)N[C@@H](CSCC1CCCCC1)C(=O)NCc1ccc(Oc2ccccc2)cc1 | 1200 nM | 360 nM | 
C=CCOC(=O)N1CSC[C@H]1C(=O)N[C@@H](CSCC1CCCCC1)C(=O)NCc1ccc(Oc2ccccc2)cc1 | 440 nM | 330 nM | 
COc1ccc(CNC(=O)[C@@H](N)CSCC2CCCCC2)cc1 |  | 5800 nM | 
COc1ccc(CNC(=O)[C@H](CSCC2CCCCC2)NC(=O)CC(C)C)cc1 |  | 1200 nM | 2700 nM
CC(C)(C)OC(=O)N1CSC[C@H]1C(=O)N[C@@H](CSCC1CCCCC1)C(=O)NCc1ccc([N+](=O)[O-])cc1 | 500 nM | 600 nM | 
O=C(NCc1ccc(Oc2ccccc2)cc1)[C@H](CSCC1CCCCC1)NC(=O)[C@@H]1CSCN1CCO | 1100 nM | 350 nM | 
COc1ccc(CNC(=O)[C@H](CSCC2CCCCC2)NC(=O)c2cscn2)cc1 |  | 1900 nM | 2700 nM
CC(C)(C)OC(=O)N1CSC[C@H]1C(=O)N[C@@H](CSCC1CCCCC1)C(=O)NCc1ccc(O)cc1 | 2800 nM | 1800 nM | 
O=C(N[C@@H](CSCC1CCCCC1)C(=O)NCc1ccc(Oc2ccccc2)cc1)[C@@H]1CSCN1 | 2000 nM | 290 nM | 
COc1ccc(CNC(=O)[C@H](CSCC2CCCCC2)NC(=O)OCC(C)C)cc1 |  | 720 nM | 1500 nM
COCC(=O)N1CSC[C@H]1C(=O)N[C@@H](CSCC1CCCCC1)C(=O)NCc1ccc(Oc2ccccc2)cc1 | 930 nM | 120 nM | 
COC(=O)N1CSC[C@H]1C(=O)N[C@@H](CSCC1CCCCC1)C(=O)NCc1ccc(Oc2ccccc2)cc1 | 870 nM | 120 nM | 
CN(C)c1ccc(CNC(=O)[C@H](CSCC2CCCCC2)NC(=O)[C@@H]2CSCN2C(=O)OC(C)(C)C)cc1 | 950 nM | 610 nM | 
COc1ccc(CNC(=O)[C@H](CSCC2CCCCC2)NC(=O)C2CCCCC2)cc1 |  | 1300 nM | 1900 nM
COCCN1CSC[C@H]1C(=O)N[C@@H](CSCC1CCCCC1)C(=O)NCc1ccc(Oc2ccccc2)cc1 | 600 nM | 200 nM | 
CC(C)(C)OC(=O)N1CSC[C@H]1C(=O)N[C@@H](CSCC1CCCCC1)C(=O)NCc1ccc(Oc2ccccc2)cc1 | 1700 nM |  | 
